The source made the active and inactive calls. The calls are words filed in the database; no cut-off is given here.
Key:
[1] = system: Leishmania amazonensis; experiment: Leishmanicidal activity against Leishmania amazonensis promastigote form at 100 ug/mL; format: functional
Method in brief: (§1)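 Promastigotes grown at 28°C in Schneider's medium with 20% FCS, seeded at 10^7 parasites/mL; compound dissolved in minimal DMSO or Tween 80 and diluted in Schneider's medium to a final 100 µg/mL. After 72 h at 28°C, parasites examined by inverted microscopy and compared with compound-free control.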

[2] = system: Leishmania infantum; experiment: Leishmanicidal activity against Leishmania infantum promastigote form at 100 ug/mL; format: functional; method in brief: as §1
[3] = system: Leishmania braziliensis; experiment: Leishmanicidal activity against Leishmania braziliensis promastigote form at 100 ug/mL; format: functional; method in brief: as §1
[4] = system: J774; experiment: Cytotoxicity against mouse J774 macrophage at 400 uM; format: functional
Method in brief: (§2)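 J774 macrophages in RPMI 1640 with 20% heat-inactivated FCS, attached 24 h at 37°C in 5% CO2, then exposed to compound for 48 h. Washed, MTT 0.4 mg/mL 60 min at 37°C, formazan dissolved in DMSO, OD595 read. Each concentration in triplicate with six growth controls; %cytotoxicity corrected for compound-in-medium and medium-only blanks.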

[5] = system: J774; experiment: Cytotoxicity against mouse J774 macrophage at 40 uM; format: functional; method in brief: as §2
[6] = system: Trypanosoma cruzi; experiment: Antitrypanosomatid activity against Trypanosoma cruzi Tulahuen 2 epimastigote form at 25 uM; format: functional; conditions: read-out: GI
Method in brief: (§3)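 Tulahuen 2 epimastigotes in BHI-tryptose plus 5% FCS at 28°C, inoculated at 1×10^6 cells/mL with compound (25 or 100 µM) from DMSO stock, final DMSO ≤0.4%. Growth over 5 days followed by A600; %GI computed from day-0 and day-5 absorbances of treated vs compound-free control cultures; mean of three experiments.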

[7] = system: Trypanosoma cruzi; experiment: Antitrypanosomatid activity against Trypanosoma cruzi Tulahuen 2 epimastigote form; format: functional, organism-based
Method in brief: (§4)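 Epimastigotes grown at 28°C in BHI-tryptose with 5% fetal calf serum; 5-day stationary-phase cells inoculated at 1×10^6 cells/mL with compound added from DMSO stock (final DMSO ≤0.4%; control contains 0.4% DMSO). Growth followed by A600; at day 5 absorbance related to control across increasing concentrations; IC50 taken as concentration reducing absorbance ratio to 50%.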

[8] = system: Trypanosoma cruzi; experiment: Antitrypanosomatid activity against Trypanosoma cruzi CL Brener epimastigote form; format: functional, organism-based; method in brief: as §4
[9] = system: Trypanosoma cruzi; experiment: Antitrypanosomatid activity against Trypanosoma cruzi Y epimastigote form; format: functional, organism-based; method in brief: as §4
[10] = system: Trypanosoma cruzi; experiment: Trypanocidal activity against Trypanosoma cruzi CL Brener trypomastigote form in mouse blood at 250 ug/mL; format: functional
Method in brief: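 Trypomastigotes taken from infected mouse blood; compound in DMSO diluted with PBS to 250 µg/mL, mixed with blood containing 10^6 parasites at 90/10 ratio, incubated 24 h at 4°C. Parasites counted by the Brener method under microscope; gentian violet positive and PBS negative controls.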

[11] = system: Trypanosoma cruzi; experiment: Antitrypanosomatid activity against Trypanosoma cruzi Tulahuen 2 epimastigote form at 100 uM; format: functional; conditions: read-out: GI; method in brief: as §3
[12] = system: Trypanosoma cruzi; experiment: Activity against Trypanosoma cruzi in BALB/c mouse at 30 mg/kg/day after 60 days; format: functional, organism-based
Method in brief: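 Male BALB/c mice (30 days old, 25-30 g) infected i.p. with 10^3 blood trypomastigotes; oral dosing began 10 days post-infection, 30 mg/kg/day as aqueous PBS solution for 10 days; groups of eight, PBS control group of 10. Mortality recorded daily, parasitemia weekly; anti-T. cruzi antibodies measured serologically (absorbance) at 30 and 60 days post-infection, groups compared by Wilcoxon test.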

[13] = system: J774; experiment: Cytotoxicity against mouse J774 macrophage at 4 uM; format: functional, cell-based; method in brief: as §2

Structure (SMILES) | Activity [1] | Activity [2] | Activity [3] | inhibition of growth at 25 µM [6] [%] | Activity [10] [%] | inhibition of growth at 100 µM [11] [%] | other results
COc1ccc2c(c1)=[N+]([O-])C(C)(C)[N+]=2[O-] | 70% | inactive | 70% | 52 | 34 |  | Activity [4]: Toxic; Activity [5]: < 50%; IC50 [7]: 28.5 µM; IC50 [8]: 25 µM; IC50 [9]: 17 µM
Cc1n(O)c2ccc(Cl)cc2[n+]1[O-] |  |  |  | 0 |  | 8 | 
O=[N+]([O-])c1ccc2c(c1)[n+]([O-])c1n2CCOC1 |  |  |  | 0 |  |  | 
O=[N+]([O-])c1ccc2c(c1)[n+]([O-])c1n2CCSC1 |  |  |  | 0 |  |  | 
O=C(Cn1ccnc1[N+](=O)[O-])NCc1ccccc1 [BENZNIDAZOLE] |  |  |  | 92 |  |  | IC50 [7]: 8.5 µM; IC50 [8]: 3.4 µM
CC1(C)[N+]([O-])=c2ccc(Br)cc2=[N+]1[O-] |  |  |  | 77 |  |  | Activity [4]: Toxic; Activity [5]: < 50%; IC50 [7]: 8.3 µM; IC50 [8]: 12 µM; IC50 [9]: 13.8 µM
CCCCOC(=O)c1[nH]c2ccc([N+](=O)[O-])cc2[n+]1[O-] |  |  |  |  | 0 |  | 
CC1CS(=O)(=O)CCN1/N=C/c1ccc([N+](=O)[O-])o1 (stereo not drawn) [NIFURTIMOX] |  |  |  | 93 |  |  | 
CC1(C)[N+]([O-])=c2ccc(/C=C/c3ccccc3)cc2=[N+]1[O-] |  |  |  | 100 |  |  | Activity [4]: Toxic; Activity [5]: < 50%; IC50 [7]: 3.4 µM; IC50 [8]: 6 µM; IC50 [9]: 5 µM
CCOC(=O)c1[nH]c2ccc([N+](=O)[O-])cc2[n+]1[O-] | inactive | inactive | inactive |  | 0 |  | 
CCOC(=O)COn1c(C)[n+]([O-])c2cc(/C=C/c3ccccc3)ccc21 |  |  |  | 8 |  | 11 | 
CCOC(=O)COn1c(C)[n+]([O-])c2ccccc21 |  |  |  | 1 |  | 12 | 
CC1(C)[N+]([O-])=c2ccc(C3OCCO3)cc2=[N+]1[O-] | 100% | 100% | 100% | 59 | 28 |  | Activity [4]: 50%; Activity [12]: Active; IC50 [7]: 22.7 µM; IC50 [8]: 20 µM; IC50 [9]: 14 µM
Cc1n(O)c2ccc(/C=C/c3ccccc3)cc2[n+]1[O-] |  |  |  | 19 |  | 15 | 
O=[N+]([O-])c1ccc2c(c1)[n+]([O-])c1n2CCCC1 |  |  |  | 0 |  |  | 
CN(C)c1ccc(C(=C2C=CC(=[N+](C)C)C=C2)c2ccc(N(C)C)cc2)cc1.[Cl-] [GENTIAN VIOLET] |  |  |  |  | 100 |  | 
N=C(N)c1ccc(OCCCCCOc2ccc(C(=N)N)cc2)cc1 [PENTAMIDINE] | 100% | 100% | 100% |  |  |  | 
Cc1n(O)c2ccc(Br)cc2[n+]1[O-] |  |  |  | 0 |  | 18 | 
O=[N+]([O-])c1ccc2c(c1)[n+]([O-])c1n2CCC1 |  |  |  | 0 |  |  | 
CC1(C)[N+]([O-])=c2ccccc2=[N+]1[O-] | 100% | 100% | 100% | 87 | 10 |  | Activity [4]: Toxic; Activity [5]: < 50%; IC50 [7]: 4.3 µM; IC50 [8]: 9 µM; IC50 [9]: 14 µM
Cc1ccc2c(c1)[n+]([O-])c(C)n2O | inactive | inactive | inactive | 0 | 0 | 0 | 
COc1ccc2c(c1)[n+]([O-])c(C)n2O | inactive | inactive | inactive | 0 | 23 | 24 | 
CCCCCCNC(=O)N/N=C/c1ccc2c(c1)=[N+]([O-])C(C)(C)[N+]=2[O-] |  |  |  | 69 |  |  | 
Cc1n(O)c2ccccc2[n+]1[O-] | inactive | inactive | 70% | 0 | 0 | 0 | 
CCOC(=O)COn1c(C)[n+]([O-])c2cc(C)ccc21 |  |  |  | 25 |  | 15 | 
Cc1ccc2c(c1)=[N+]([O-])C(C)(C)[N+]=2[O-] | 70% | 70% | 70% | 85 | 0 |  | Activity [4]: Toxic; Activity [5]: < 50%; IC50 [7]: 5.1 µM; IC50 [8]: 13.5 µM; IC50 [9]: 13 µM
CCCCCOn1c(C)[n+]([O-])c2ccccc21 |  |  |  | 0 |  | 57 | 
CCOC(=O)c1ccc2[nH]c(C(=O)OCC)[n+]([O-])c2c1 | inactive | inactive | inactive |  | 50 |  | 
CC1(C)[N+]([O-])=c2ccc(/C=N/O)cc2=[N+]1[O-] | 100% | 100% | 100% | 72 | 21 |  | Activity [4]: Not toxic; Activity [5]: Not toxic; Activity [13]: Not toxic; Activity [12]: Active; IC50 [7]: 12.5 µM; IC50 [8]: 14.5 µM; IC50 [9]: 11.8 µM
